Results reported in ChEMBL document CHEMBL1157023, “Synthesis and antimicrobial activities of some new thiazole and pyrazole derivatives based on 4,5,6,7-tetrahydrobenzothiophene moiety” (2010).

Tests used:
Type in all cases: functional
Klebsiella pneumoniae = experiment: Antimicrobial activity against Klebsiella pneumoniae at 2 mg/ml after 24 hrs by agar diffusion assay; conditions: read-out: DIZ
Summary of the method: (§1)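 Bacterial strain grown on nutrient agar with test compound in DMSO, DMSO-only control plate for each organism, ampicillin 2 mg/ml as reference. Plates incubated 24 h in three replicate plates per compound. Activity read as inhibition zone diameter.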

Botrytis fabae = experiment: Antifungal activity against Botrytis fabae at 2 mg/ml after 7 days by agar diffusion assay; conditions: 168 h, read-out: DIZ
Summary of the method: (§2)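 Fungus grown on potato dextrose agar with test compound in DMSO, DMSO-only control plate for each organism. Plates incubated seven days in three replicate plates per compound. Activity read as inhibition zone diameter.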

Bacillus thuringiensis = experiment: Antibacterial activity against Bacillus thuringiensis at 2 mg/ml after 24 hrs by agar diffusion assay; conditions: read-out: DIZ; summary of the method: as §1
Fusarium oxysporum = experiment: Antifungal activity against Fusarium oxysporum at 2 mg/ml after 7 days by agar diffusion assay; conditions: 168 h, read-out: DIZ; summary of the method: as §2

SMILES | zone of inhibition at 2000 µg/mL (Klebsiella pneumoniae) [mm] | zone of inhibition at 2000 µg/mL (Botrytis fabae) [mm] | zone of inhibition at 2000 µg/mL (Bacillus thuringiensis) [mm] | zone of inhibition at 2000 µg/mL (Fusarium oxysporum) [mm]
CC(=O)c1nnc2c(C(=O)Nc3sc4c(c3C(N)=O)CCCC4)c(Nc3ccccc3)nn2c1C | 12 | 18 |  | 
Cc1cc(C)n2nc(Nc3ccccc3)c(C(=O)Nc3sc4c(c3C(N)=O)CCCC4)c2n1 | 17 | 15 | 15 | 13
NC(=O)c1c(NC(=O)c2c(Nc3ccccc3)nn3c4c(cnc23)CCc2ccccc2-4)sc2c1CCCC2 | 17 |  | 15 | 17
Cc1ccc(N/N=C2/C(=O)S/C(=C(\C#N)C(=O)Nc3sc4c(c3C(N)=O)CCCC4)N2c2ccccc2)cc1 | 19 | 18 | 22 | 16
Cc1nn(-c2ccccc2)c2c1cnc1c(C(=O)Nc3sc4c(c3C(N)=O)CCCC4)c(Nc3ccccc3)nn12 | 18 | 16 | 16 | 14
NC(=O)c1c(NC(=O)c2cn[nH]c2N)sc2c1CCCC2 | 20 | 16 | 17 | 12
Cc1ccc(C)n1-c1[nH]nc(Nc2ccccc2)c1C(=O)Nc1sc2c(c1C(N)=O)CCCC2 | 22 | 18 | 18 | 14
NC(=O)c1c(NC(=O)c2c(Nc3ccccc3)nn3c(-c4ccccc4)ccnc23)sc2c1CCCC2 | 19 | 15 | 15 | 19
COc1ccc(/C=c2\c(=O)s/c(=C(\C#N)C(=O)Nc3sc4c(c3C(N)=O)CCCC4)n2-c2ccccc2)cc1 | 23 | 13 | 20 | 15
Cc1cc(C)c2c(n1)nn1c(N)c(C(=O)Nc3sc4c(c3C(N)=O)CCCC4)nnc21 | 18 | 13 | 16 | 13
NC(=O)c1c(NC(=O)c2c(Nc3ccccc3)n[nH]c2N)sc2c1CCCC2 | 22 |  | 24 | 14
N#Cc1nnc2c(C(=O)Nc3sc4c(c3C(N)=O)CCCC4)c(Nc3ccccc3)nn2c1N | 18 | 16 | 16 | 
N#C/C(C(=O)Nc1sc2c(c1C(N)=O)CCCC2)=C1\SC(=O)CN1c1ccccc1 | 19 | 12 | 21 | 16
CC1(C)S[C@@H]2[C@H](NC(=O)[C@H](N)c3ccccc3)C(=O)N2[C@H]1C(=O)O [AMPICILLIN] | 20 | 15 | 17 | 17
